Results reported in article PMC3483131 (The Journal of Cell Biology, 2012).
Blank lines part the entries; values can stand above or below the molecule they belong to.

Key:
[1] = test system: BM collagen IV / MDA-MB-231 cells; test: Native peritoneal basement membrane; format: cell-based, mouse (C57BL/6) BM; settings: 3 d culture; GM6001 at 5 µM
Method in brief: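 Native basement membrane was made by stripping mesothelial cells from C57BL/6 mouse mesentery (1 N ammonium hydroxide) and mounting it on 6.5-mm Transwells. 5 × 10^4 MDA-MB-231 cells were seeded on top in DME/10% FBS, with medium below, and cultured 3 d. Samples were fixed in 4% formaldehyde, then stained on both sides for collagen IV (antibody 1:200), phalloidin and DAPI, and imaged by confocal. Read-out was total remaining collagen IV fluorescence; ≥3 independent experiments in duplicate.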

[2] = test system: MDA-MB-231 cells; settings: CIA; ref Yu and Machesky, 2012; cited from earlier work
[3] = target: actin (F-actin) in invasive pseudopods of MDA-MB-231 cells (human (endogenous in MDA-MB-231)) (UniProt P60709); test: FRET or BRET
[4] = test system: mCherry-MT1-MMP in MDA-MB-231 cells; test: FRAP of mCherry-MT1-MMP at plasma membrane of cells in CIA; format: cell-based; settings: invasive pseudopods in Matrigel (CIA); LatA at 2 µM
Method in brief: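 mCherry-MT1-MMP expressed in MDA-MB-231 cells by nucleofection; cells kept at 37°C, 5% CO2. Photobleaching was done on the plasma membrane of invasive pseudopods in Matrigel and compared with other cell-surface regions, such as the membrane next to the nucleus. Fluorescence recovery gave MT1-MMP mobility.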

[5] = test system: GFP-actin in MDA-MB-231 cells; test: FRAP of GFP-actin in invasive pseudopods; format: cell-based; settings: 2 µM LatA, invasive pseudopod, FRAP 90 s

Molecule: CNC(=O)[C@H](Cc1c[nH]c2ccccc12)NC(=O)[C@@H](CC(=O)NO)CC(C)C [GM6001]
degradation and remodeling of BM collagen IV [1]: significantly blocked
reduction of migration speed [2]: 30–50%

donor fluorescence lifetime with acceptor (FLIM-FRET) [3]: 2.25 ns
shift in the donor fluorescence lifetime (FLIM-FRET) [3]: 150 ps
Molecule: MT1-MMP-GFP (from UniProt P50281 112-582) (natural protein)

Molecule: C/C1=C/C(=O)O[C@@H]2C[C@@H](CC[C@H](C)/C=C\C=C\CC1)O[C@@](O)([C@@H]1CSC(=O)N1)C2 [Latrunculin A]
mobility of MT1-MMP in pseudopods [4]: mCherry-MT1-MMP became more mobile
GFP-actin exchange [5]: GFP-actin exchanged much faster
